# Calls of active or inactive are those of the source. The rule behind the calls is not given here.
# How the values were obtained:
# HUVEC (Homo sapiens) = assay: Cytotoxicity against HUVEC cells up to 10 uM
# Bcl-xL/BAK = Bcl-xL/BAK (Homo sapiens, UniProt Q07817); assay: Inhibition of His-tagged Bcl-xL (unknown origin)/5-carboxyfluorescein-labeled Bak (unknown origin) protein protein interaction after 1 hr by fluorescence polarization assay
# In short: (§1)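 Competition FP assay displacing a fluorescent-tagged BH3-domain probe (Bak peptide for Bcl-xL, Bid peptide for Mcl-1). Run in triplicate, with reference BH3-mimetic positive controls.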
# KB = assay: Cytotoxicity against human KB cells up to 10 uM; type: functional, cell-based
# [1] = target: Induced myeloid leukemia cell differentiation protein Mcl-1/BH3-interacting domain death agonist (Homo sapiens, UniProt Q07820); assay: Inhibition of His-tagged MCL1 (unknown origin)/5-carboxyfluorescein-labeled Bid (unknown origin) protein protein interaction after 1 hr by fluorescence polarization assay
# In short: as §1
# Chain of Bcl-xL/BAK (Q07817 whole entry): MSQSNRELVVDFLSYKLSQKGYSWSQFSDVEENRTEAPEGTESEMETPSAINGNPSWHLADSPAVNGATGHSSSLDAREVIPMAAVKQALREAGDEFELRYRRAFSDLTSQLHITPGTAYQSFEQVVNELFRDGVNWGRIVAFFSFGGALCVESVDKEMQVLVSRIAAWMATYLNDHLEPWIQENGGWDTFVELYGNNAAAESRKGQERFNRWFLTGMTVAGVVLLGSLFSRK
# Chain of Bcl-xL/BAK (Q16611 whole entry, further chain): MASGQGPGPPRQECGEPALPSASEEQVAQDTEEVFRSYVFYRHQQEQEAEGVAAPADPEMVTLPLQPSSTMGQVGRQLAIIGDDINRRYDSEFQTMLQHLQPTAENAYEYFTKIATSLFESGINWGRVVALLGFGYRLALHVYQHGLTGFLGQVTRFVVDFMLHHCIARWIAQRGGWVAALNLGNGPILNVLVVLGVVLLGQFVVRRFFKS
# Chain of Induced myeloid leukemia cell differentiation protein Mcl-1/BH3-interacting domain death agonist (Q07820 whole entry, the tested form may be a part): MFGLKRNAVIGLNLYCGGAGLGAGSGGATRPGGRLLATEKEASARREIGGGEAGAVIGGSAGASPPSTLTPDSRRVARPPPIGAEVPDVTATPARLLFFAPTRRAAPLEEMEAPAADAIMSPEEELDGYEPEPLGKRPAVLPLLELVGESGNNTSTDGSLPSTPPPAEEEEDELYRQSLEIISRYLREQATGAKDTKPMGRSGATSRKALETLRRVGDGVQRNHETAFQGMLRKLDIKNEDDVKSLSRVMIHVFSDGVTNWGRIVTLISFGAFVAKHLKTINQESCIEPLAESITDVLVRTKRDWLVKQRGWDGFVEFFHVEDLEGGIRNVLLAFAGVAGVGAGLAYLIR
# Chain of Induced myeloid leukemia cell differentiation protein Mcl-1/BH3-interacting domain death agonist (P55957 whole entry, further chain, the tested form may be a part): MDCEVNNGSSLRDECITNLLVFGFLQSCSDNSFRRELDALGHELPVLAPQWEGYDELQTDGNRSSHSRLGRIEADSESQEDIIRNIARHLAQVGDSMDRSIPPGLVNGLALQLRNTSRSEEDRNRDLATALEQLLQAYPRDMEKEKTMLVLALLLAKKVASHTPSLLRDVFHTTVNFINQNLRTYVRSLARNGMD
Structure (SMILES),Ki (Bcl-xL/BAK),Activity (HUVEC (Homo sapiens)),Activity (KB),Ki [1]
COC1=C(O)C(=O)/C(=C(\O)C2CC=C(CCC=C(C)C)CC2c2ccccc2)C(=O)C1=O (racemic),17.5 µM,inactive,inactive,3.1 µM
COC1=C(O)C(=O)/C(=C(\O)[C@@H]2CC=C(CCC=C(C)C)C[C@H]2c2ccccc2)C(=O)C1=O,4.8 µM,inactive,inactive,2.4 µM
COC1=C(O)C(=O)/C(=C(\O)[C@H]2CC=C(CCC=C(C)C)C[C@@H]2c2ccccc2)C(=O)C1=O,> 23 µM,inactive,inactive,7.4 µM
COc1cc(/C=C/c2ccccc2)oc(=O)c1 [DESMETHOXYYANGONIN],> 23 µM,inactive,inactive,> 33 µM
CC(=O)C1CC(CCC=C(C)C)=CCC1c1ccccc1 (racemic),> 23 µM,inactive,inactive,> 33 µM

# Second part, led by results:
Ki (Bcl-xL/BAK),Structure (SMILES),Activity (HUVEC (Homo sapiens)),Activity (KB),Ki [1]
> 23 µM,COc1c(O)c2c(c(O)c1OC)C(=O)C[C@H](c1ccccc1)O2,inactive,inactive,> 33 µM
> 23 µM,COC1=C(OC)C(=O)C2=C(O[C@@H](c3ccccc3)CC2=O)C1=O,inactive,inactive,> 33 µM
> 23 µM,CC(C)=CCCC1=CCC(C(=O)O)C(c2ccccc2)C1 (racemic),inactive,inactive,> 33 µM
> 23 µM,CC(=O)C1CC=C(CCC=C(C)C)CC1c1ccccc1 (racemic),inactive,inactive,> 33 µM
2.6 µM,CC(C)=CCC[C@H](C)[C@@H]1C=C[C@]2(C(=O)O)[C@@H](CC(C)=C[C@H]2/C=C(\C)C2CCC(C(=O)O)CC2)C1 (some centres not stated),,,

# — ChEMBL document CHEMBL4130571, “(+)- and (-)-Ecarlottones, Uncommon Chalconoids from Fissistigma latifolium with Pro-Apoptotic Activity” (J Nat Prod, 2017)
